These results are taken from article PMC5949723 (Journal of Medicinal Chemistry, 2018).

Test [1] deals with T1, full length TbrPDEB1 (Trypanosoma brucei, UniProt Q8WQX9).
T1 sequence (Q8WQX9 1-930): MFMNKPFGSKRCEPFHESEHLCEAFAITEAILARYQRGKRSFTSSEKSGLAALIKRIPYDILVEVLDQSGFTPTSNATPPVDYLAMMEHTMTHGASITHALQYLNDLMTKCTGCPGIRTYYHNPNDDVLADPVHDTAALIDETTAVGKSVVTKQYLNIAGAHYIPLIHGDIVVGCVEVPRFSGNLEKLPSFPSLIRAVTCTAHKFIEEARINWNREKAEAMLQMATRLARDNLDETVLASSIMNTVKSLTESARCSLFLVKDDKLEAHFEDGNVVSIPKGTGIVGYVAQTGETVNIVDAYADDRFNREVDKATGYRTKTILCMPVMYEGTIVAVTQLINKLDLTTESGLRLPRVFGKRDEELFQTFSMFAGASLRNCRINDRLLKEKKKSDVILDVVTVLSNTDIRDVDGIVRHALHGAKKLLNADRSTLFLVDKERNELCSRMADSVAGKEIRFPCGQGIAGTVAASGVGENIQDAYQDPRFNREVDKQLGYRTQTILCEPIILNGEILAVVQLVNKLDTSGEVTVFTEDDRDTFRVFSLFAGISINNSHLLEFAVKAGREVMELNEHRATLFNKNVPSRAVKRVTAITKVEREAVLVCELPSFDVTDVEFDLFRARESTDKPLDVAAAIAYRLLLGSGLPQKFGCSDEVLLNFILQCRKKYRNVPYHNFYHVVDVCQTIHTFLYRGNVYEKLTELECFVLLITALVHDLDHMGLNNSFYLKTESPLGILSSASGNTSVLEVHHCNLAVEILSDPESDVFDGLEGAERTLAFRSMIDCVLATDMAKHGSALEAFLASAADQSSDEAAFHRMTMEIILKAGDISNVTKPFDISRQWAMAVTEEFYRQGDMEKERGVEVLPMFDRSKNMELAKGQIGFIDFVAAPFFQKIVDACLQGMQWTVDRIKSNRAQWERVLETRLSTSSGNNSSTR
Nature of the test: Phosphodiesterase activity assay. Conditions: for Selectivity, hPDE4B1 (Ki)/TbrPDEB1 (Ki): ratio of Ki values. It is filed as biochemical.

For test [2], the target named is T2, full length recombinant hPDE4B1 (Homo sapiens, UniProt Q07343). Nature of the test: Phosphodiesterase activity assay. In kind it is biochemical.
Test [3] concerns intracellular cAMP levels in T. brucei. Nature of the test: Intracellular cAMP measurements in bloodstream form trypanosomes. In kind it is cell-based, T. brucei Lister 427. Conditions: 5 h. Put shortly: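 Log-phase bloodstream forms, HMI-9 with 10% heat-inactivated FBS, 37 °C, 5% CO2, set at 2 × 10^6 cells/mL. Dosed 5 h with test compound at 0.1, 0.33, 1, 3.3 or 10 μM (final), 0.3 μM PDE inhibitor positive control, 0.025 μM pentamidine, or no drug. 5 × 10^6 cells pelleted and lysed in 0.1 M HCl on ice 20 min; cAMP assayed in extracts in duplicate. Mean of four determinations ± SEM, Student's t-test, P < 0.05.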

Test [4] concerns T. brucei bloodstream forms. Kind of test: Microscopy and DAPI staining. In kind it is cell-based. The following applies: 10 μM. Put shortly:
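Lister 427 bloodstream forms in HMI-9 with 10% heat-inactivated FBS, 37 °C, 5% CO2, seeded at 2 × 10^5 cells/mL with 10 μM test compound. Sampled at 0, 6, 12 and 24 h, pelleted at 4 °C, washed in PBS pH 7.4 and spread on slides. DAPI-stained; brightfield and fluorescence imaging scored nuclear and kinetoplast division, cytokinesis and morphology.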

Test [5] deals with T2, full length recombinant hPDE4B1. The following applies: read-out: hPDE4B1 IC50; cited from earlier work.
The subject of the next test is hPDE4 subtypes. The following applies: read-out: hPDE4 subtypes IC50; cited from earlier work.
In a further test the test system is T. brucei. Conditions: cited from earlier work.
Test [6] concerns T. brucei cellular PDE activity. The following applies: cited from earlier work.
The target of test [7] is T1, full length TbrPDEB1. The following applies: established hPDE4 inhibitors; cited from earlier work.

A value given as a limit tells only on which side of the number the result lay.

T2 sequence (Q07343 whole entry): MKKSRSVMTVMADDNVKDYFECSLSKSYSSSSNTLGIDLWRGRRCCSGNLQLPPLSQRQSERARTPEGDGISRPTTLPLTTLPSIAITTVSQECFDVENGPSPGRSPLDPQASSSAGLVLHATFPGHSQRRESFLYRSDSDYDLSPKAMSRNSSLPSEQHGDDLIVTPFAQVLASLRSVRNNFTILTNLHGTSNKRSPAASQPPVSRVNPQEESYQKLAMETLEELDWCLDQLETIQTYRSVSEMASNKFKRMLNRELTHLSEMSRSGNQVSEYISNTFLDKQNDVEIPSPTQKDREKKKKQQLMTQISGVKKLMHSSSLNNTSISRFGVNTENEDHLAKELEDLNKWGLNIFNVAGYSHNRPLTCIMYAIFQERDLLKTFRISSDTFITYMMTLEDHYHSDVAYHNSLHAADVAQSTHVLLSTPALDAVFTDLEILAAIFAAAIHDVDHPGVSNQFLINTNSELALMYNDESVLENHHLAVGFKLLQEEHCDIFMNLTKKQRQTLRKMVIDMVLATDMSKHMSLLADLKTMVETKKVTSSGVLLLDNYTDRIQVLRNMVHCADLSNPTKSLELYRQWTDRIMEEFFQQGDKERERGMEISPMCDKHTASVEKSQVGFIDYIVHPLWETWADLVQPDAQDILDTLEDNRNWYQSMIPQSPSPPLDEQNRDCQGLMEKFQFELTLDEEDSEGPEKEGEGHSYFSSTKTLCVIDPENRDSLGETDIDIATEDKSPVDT

`COc1ccc(C2=NN(C3CCCCCC3)C(=O)C3CC=CCC23)cc1-c1ccc(C(=O)N2CC[C@@H](O)C2)cc1` (mixture of isomers) [compound 21, cis-2-Cycloheptyl-4-(4′-((R)-3-hydroxy-pyrrolidine-1-carbonyl)-6-methoxy-[1,1′-biphenyl]-3-yl)-4a,5,8,8a-tetrahydrophthalazin-1(2H)-one]: at full length TbrPDEB1 [1], the “Selectivity, hPDE4B1 (Ki)/TbrPDEB1 (Ki)” value came to 9.

Take `COc1ccc(C2=NN(C(C)C)C(=O)C3CC=CCC23)cc1-c1ccc(C(=O)N2CC[C@@H](O)C2)cc1` (mixture of isomers) [compound 22, cis-4-(4′-((R)-3-Hydroxypyrrolidine-1-carbonyl)-6-methoxy-[1,1′-biphenyl]-3-yl)-2-isopropyl-4a,5,8,8a-tetrahydrophthalazin-1(2H)-one]: at full length TbrPDEB1 [1], the affinity corresponds to a Ki of 200 nM and the “Selectivity, hPDE4B1 (Ki)/TbrPDEB1 (Ki)” value was 15. Besides, the inhibition constant Ki in test [2] is 3.16 µM.

Take `COc1ccc(C2=NN(C3CCCCCC3)C(=O)C3CC=CCC23)cc1-c1ccc(C(=O)N2CCC[C@@H]2C(N)=O)cc1` (mixture of isomers) [compound 23, (R)-1-(5′-(cis-3-Cycloheptyl-4-oxo-3,4,4a,5,8,8a-hexahydrophthalazin-1-yl)-2′-methoxy-[1,1′-biphenyl]-4-carbonyl)pyrrolidine-2-carboxamide]: the “selectivity for TbrPDEB1 over hPDE4B1” value on full length TbrPDEB1 [1] is listed as “more than 10 fold”.

As to `COc1ccc(C2=NN(C(C)C)C(=O)C3CC=CCC23)cc1-c1ccc(C(=O)N2CCC[C@@H]2C(N)=O)cc1` (mixture of isomers) [compound 24, (R)-1-(5′-(cis-3-Isopropyl-4-oxo-3,4,4a,5,8,8a-hexahydrophthalazin-1-yl)-2′-methoxy-[1,1′-biphenyl]-4-carbonyl)pyrrolidine-2-carboxamide], at full length TbrPDEB1 [1], the “selectivity for TbrPDEB1 over hPDE4B1” value is “more than 10 fold” and the “Selectivity, hPDE4B1 (Ki)/TbrPDEB1 (Ki)” value is on record as 18. In addition, in test [2], the Ki is 10 µM.

In the case of `COc1ccc(C2=NN(C3CCCCCC3)C(=O)[C@@H]3CC=CC[C@H]23)cc1-c1ccc(C(=O)NCC(N)=O)cc1` (relative stereo) [compound 8, N-(2-Amino-2-oxoethyl)-5′-(cis-3-cycloheptyl-4-oxo-3,4,4a,5,8,8a-hexahydrophthalazin-1-yl)-2′-methoxy-[1,1′-biphenyl]-4-carboxamide], the Ki on full length TbrPDEB1 [1] was 100 nM; in test [2], 1 µM. The “effect on intracellular cAMP level” value in test [3] (100 nM, P < 0.05) was “small but significant effect”; in test [3] (10 μM, P < 0.001) it was “strong increase of cAMP level”. The “cellular phenotype by fluorescence microscopy” value in [4] (6 h) was “defect in cytokinesis”; in test [4] (12 h), “rounded cells with multiple flagella, some of them detached, and at least 4 nuclei”; in test [4] (24 h) it was “only a few live cells could be detected, all of which were severely misshapen”.

On to `COc1ccc(C2=NN(C3CCCCCC3)C(=O)[C@@H]3CC=CC[C@H]23)cc1-c1ccc(C(=O)NCC(=O)NCCO)cc1` (relative stereo) [compound 16, 5′-(cis-3-Cycloheptyl-4-oxo-3,4,4a,5,8,8a-hexahydrophthalazin-1-yl)-N-(2-((2-hydroxyethyl)amino)-2-oxoethyl)-2′-methoxy-[1,1′-biphenyl]-4-carboxamide], for which the “selectivity for TbrPDEB1 over hPDE4B1” value on full length TbrPDEB1 [1] is approximately 8 fold.

Turning to `COc1ccc(C2=NN(C3CCCCCC3)C(=O)[C@H]3CC=CC[C@@H]23)cc1-c1ccc(C(=O)NCC(N)=O)cc1` [8a, N-(2-Amino-2-oxoethyl)-5′-((4aS,8aR)-3-cycloheptyl-4-oxo-3,4,4a,5,8,8a-hexahydrophthalazin-1-yl)-2′-methoxy-[1,1′-biphenyl]-4-carboxamide], on full length TbrPDEB1 [1] (8a versus 8b), the “fold less potent against TbrPDEB1 than optical isomer 8b” value turned out to be 100 fold.

For `COc1ccc(C2=NN(C3CCCCCC3)C(=O)[C@@H]3CC=CC[C@H]23)cc1OCCCCOc1ccc(-c2nnn[nH]2)cc1` [compound 1], in test [3] (positive control 0.3 μM, compared with 10 μM of 8), the “effect on intracellular cAMP level” value was “equally effective”. Further, the half-maximal inhibitory concentration (IC50) in [5] is 0.6 nM; with hPDE4 subtypes, less than 1 nM.

Consider `CCOC(=O)c1cnc2c(cnn2CC)c1NN=C(C)C` [etazolate], for which, in the test with T. brucei, the “killing of the parasite” value was “do not kill the parasite”. In addition, the “inhibition of T. brucei cellular PDE activity” value in [6] is on record as “do not inhibit”. For the same compound, at full length TbrPDEB1 [7], the “inhibition of the enzyme TbrPDEB1” value was “do not inhibit”.

For the compound `N=C(N)c1ccc(OCCCCCOc2ccc(C(=N)N)cc2)cc1` [pentamidine, reference compound], the “effect on intracellular cAMP level” value in test [3] (negative control, 0.025 μM, versus untreated parasites) is listed as “not statistically different from untreated parasites”.

For `COc1ccc(C2CNC(=O)C2)cc1OC1CCCC1` (stereo not drawn) [rolipram], in the test on T. brucei, the “killing of the parasite” value is recorded as “do not kill the parasite”. For the same compound, the “inhibition of T. brucei cellular PDE activity” value in test [6] is listed as “do not inhibit”. The “inhibition of the enzyme TbrPDEB1” value at full length TbrPDEB1 [7] is given as “do not inhibit”.
